According to publication PMC9299459 (Clinical Pharmacology in Drug Development, 2021):
“Also recorded” adds a separate entry of the source. Where two headings read alike, the source gives them in different places. Blank lines part the entries; values can stand above or below the compound they belong to.

Legend:
[1] = assay type: in vivo, human; settings: for AUC(0-inf): AUCinf; for AUC(0-t): AUClast
[2] = Safety and tolerability; assay type: in vivo, human; settings: healthy participants
Procedure, shortened: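 Open-label, randomized, 2-period, 2-sequence crossover in healthy men and women of non-childbearing potential, aged 18–55 years. Arms were a single oral 250 mg dose of test compound after overnight fast, or the same dose on day 5 of proton pump inhibitor 40 mg daily for 5 days. Dosing was supervised, in the morning with 240 mL water. All participants dosed at least once were included. AEs, ECGs, vital signs and safety labs were reviewed throughout.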

[3] = aqueous solution, cited from earlier work
[4] = repeated administration; cited from earlier work
[5] = Reference: single 250-mg crizotinib dose after overnight fasting
[6] = Test: esomeprazole 40 mg per day for 5 days and single 250-mg crizotinib dose after overnight fasting on day 5
[7] = healthy participants, plasma, single oral crizotinib 250 mg on day 5 of esomeprazole 40 mg/day (n = 15)
[8] = molar ratio PF-06260182/crizotinib, single oral crizotinib 250 mg alone (n = 15)
[9] = N = 15 per treatment, MedDRA preferred term
[10] = healthy participants, single oral crizotinib 250 mg on day 5 of esomeprazole 40 mg/day (n = 15)
[11] = human, plasma, oral, 250 mg, Adjusted Geometric Mean, Reference, Reference: single 250-mg crizotinib dose after overnight fasting
[12] = human, plasma, oral, Adjusted Geometric Mean, Test, Test: esomeprazole 40 mg per day for 5 days and single 250-mg crizotinib dose after overnight fasting on day 5
[13] = human, plasma, po, 250 mg, Arithmetic Mean ± SD, healthy participants, plasma, single oral crizotinib 250 mg on day 5 of esomeprazole 40 mg/day (n = 15)
[14] = human, plasma, po, 250 mg, Geometric Mean (%CV), healthy participants, plasma, single oral crizotinib 250 mg on day 5 of esomeprazole 40 mg/day (n = 15)

AUCinf, Adjusted Geometric Mean, Reference [1, 5]: 446.0 ng·h/mL | AUClast, Adjusted Geometric Mean, Reference [1, 5]: 436.9 ng·h/mL | Cmax, Adjusted Geometric Mean, Reference [1, 5]: 34.8 ng/mL | AUCinf, Adjusted Geometric Mean, Test [1, 6]: 367.8 ng·h/mL | AUClast, Adjusted Geometric Mean, Test [1, 6]: 359.8 ng·h/mL | Cmax, Adjusted Geometric Mean, Test [1, 6]: 26.9 ng/mL | apparent t1/2, mean value ([1]; both treatments (crizotinib alone and with esomeprazole)): ≈ 20 hours | AUCinf, Arithmetic Mean ± SD [1, 7]: 383 ± 127 ng·h/mL | AUCinf, Geometric Mean (%CV) [1, 7]: 364 (33) ng • h/mL | AUClast, Arithmetic Mean ± SD [1, 7]: 376 ± 126 ng·h/mL | AUClast, Geometric Mean (%CV) [1, 7]: 357 (34) ng • h/mL | Cmax, Arithmetic Mean ± SD [1, 7]: 27.7 ± 6.8 ng/mL | Cmax, Geometric Mean (%CV) [1, 7]: 26.8 (25) ng/mL | t1/2 (terminal elimination half-life), Arithmetic Mean ± SD [1, 7]: 19.5 ± 5.9 h | tmax, median (range) [1, 7]: 6.00 (5.00‐8.05) h | MRAUCinf (metabolite to parent ratio of AUCinf), Geometric Mean (%CV) ([1]; molar ratio PF-06260182/crizotinib, single oral crizotinib 250 mg alone (n = 14)): 0.18 (16) | MRAUClast (metabolite to parent ratio of AUClast), Geometric Mean (%CV) [1, 8]: 0.19 (18) | MRCmax (metabolite to parent ratio of Cmax), Geometric Mean (%CV) [1, 8]: 0.29 (26)
Structure (SMILES): CC(Oc1cc(-c2cnn(C3CCNC(=O)C3)c2)cnc1N)c1c(Cl)ccc(F)c1Cl (stereo not shown) [PF‐06260182]

Effect of esomeprazole coadministration on peak exposure (Cmax) ([1]; esomeprazole 40 mg once daily x 5 days, single crizotinib 250 mg): did not affect; also recorded: no effect | tmax, median (range) [1, 7]: 5.00 (3.00‐6.00) h | CL/F (apparent clearance after oral dose), Arithmetic Mean ± SD [1, 10]: 124.8 ± 40.9 L/h | CL/F (apparent clearance after oral dose), Geometric Mean (%CV) [1, 10]: 117.8 (33) L/h | AUC(0-inf) [1, 11]: 2370 ng·h/mL | AUC(0-t) [1, 11]: 2240 ng·h/mL | Cmax [1, 11]: 115 ng/mL | AUC(0-inf) [1, 12]: 2120 ng·h/mL | AUC(0-t) [1, 12]: 2010 ng·h/mL | Cmax [1, 12]: 117 ng/mL | Tmax ([1]; human, plasma, po, 250 mg): 5 h | half-life ([1]; human, plasma, po, 250 mg): 35.8 ± 4.4 h | AUC(0-inf) [1, 13]: 2260 ± 891 ng·h/mL | AUC(0-inf) [1, 14]: 2120 ng·h/mL | AUC(0-t) [1, 13]: 2170 ± 876 ng·h/mL | AUC(0-t) [1, 14]: 2020 ng·h/mL | Cmax [1, 13]: 119 ± 32.9 ng/mL | Cmax [1, 14]: 115 ng/mL | half-life ([1]; human, plasma, po, 250 mg, t1/2 (terminal elimination half-life), Arithmetic Mean ± SD, healthy participants, plasma, single oral crizotinib 250 mg after overnight fast, alone (n = 15)): 33.2 ± 7 h | Median time to Cmax ([1]; with or without esomeprazole, single crizotinib 250 mg): 5 h
Structure (SMILES): C[C@@H](Oc1cc(-c2cnn(C3CCNCC3)c2)cnc1N)c1c(Cl)ccc(F)c1Cl [Crizotinib]
gastrointestinal disorders (system organ class), all causality [2]: 11 participants | nervous system disorders (system organ class), all causality [2]: 4 participants | treatment-related gastrointestinal disorders (system organ class) [2]: 11 participants | Discontinuations due to AEs, all causality ([2]; N = 15 per treatment): 0 | Dose reductions or temporary discontinuation due to AEs ([2]; N = 15 per treatment): 0 | Participants with AEs, all causality ([2]; N = 15 per treatment): 12 (12) | Participants with AEs, treatment-related ([2]; N = 15 per treatment): 12 (12) | Participants with serious AEs ([2]; N = 15 per treatment): 0 | Participants with severe AEs ([2]; N = 15 per treatment): 0 | Abdominal pain upper, all causality [2, 9]: 0 | Abdominal pain, all causality [2, 9]: 3 (3) | Abdominal pain, treatment-related [2, 9]: 3 (3) | Abnormal gastrointestinal sounds, all causality [2, 9]: 1 (1) | Abnormal gastrointestinal sounds, treatment-related [2, 9]: 1 (1) | Diarrhea, all causality [2, 9]: 11 (11) | Diarrhea, treatment-related [2, 9]: 11 (11) | Dizziness, all causality [2, 9]: 2 (2) | Dizziness, treatment-related [2, 9]: 2 (2) | Fatigue, all causality [2, 9]: 2 (2) | Fatigue, treatment-related [2, 9]: 2 (2) | Headache, all causality [2, 9]: 2 (2) | Headache, treatment-related [2, 9]: 2 (2) | Nausea, all causality [2, 9]: 2 (2) | Nausea, treatment-related [2, 9]: 2 (2) | Number of AEs, all causality ([2]; treatment-emergent): 28 | Number of AEs, treatment-related ([2]; treatment-emergent): 24 | Number of AEs, treatment-related ([2]; treatment-emergent, listed as crizotinib): Twenty‐four | Overall safety and tolerability ([2]; single 250-mg dose): generally safe and well tolerated | solubility ([3]; pH 1.6): > 10000 µg/mL | solubility ([3]; pH 8.2): < 100 µg/mL | time to steady state [4]: 15 days

Structure (SMILES): COc1ccc2nc([S@@+]([O-])Cc3ncc(C)c(OC)c3C)[nH]c2c1 [esomeprazole, Esomeprazole]
gastrointestinal disorders (system organ class), all causality [2]: 3 participants | nervous system disorders (system organ class), all causality [2]: 2 participants | treatment-related gastrointestinal disorders (system organ class) [2]: 3 participants | Number of AEs, treatment-related ([2]; treatment-emergent): 7
